From ChEMBL document CHEMBL1828575, “Design, synthesis and antiproliferative activities of biarylolefins based on polyhydroxylated and carbohydrate scaffolds” (Eur J Med Chem, 2011)

Key:
[1] = tested on: OVCAR-8; assay: Cytotoxicity against human OVCAR8 cells at 10^-6 M after 72 hrs by MTS assay; assay type: functional; conditions: OVCAR-8, 72 h, read-out: GI
In short: (§1)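 Preliminary screen at 10^-5 and 10^-6 M. Cells were grown in RPMI with 10% fetal calf serum plus penicillin, streptomycin and fungizone under 5% CO₂, plated in 96-well plates, and dosed 24 h later from DMSO stocks (1% DMSO final, same in controls). After 72 h, MTS was added for 3 h at 37 °C and absorbance read at 490 nm. Inhibition was calculated as (1 − OD treated/OD control) × 100, in triplicate.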

[2] = tested on: HL-60; assay: Cytotoxicity against human HL60 cells at 10^-5 M after 72 hrs by MTS assay; assay type: functional; conditions: HL-60, 72 h, read-out: GI
In short: (§2)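 Cells grown in RPMI with 10% fetal calf serum, penicillin, streptomycin and fungizone under 5% CO₂. Plated in 96-well plates and dosed 24 h later with compound in DMSO (1% final DMSO; controls got DMSO alone). After 72 h, MTS was added for 3 h at 37 °C and A490 read. Inhibition = (1 − OD treated/OD control) × 100, in triplicate.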

[3] = tested on: SF-268; assay: Cytotoxicity against human SF268 cells at 10^-6 M after 72 hrs by MTS assay; assay type: functional; conditions: SF-268, 72 h, read-out: GI; in short: as §1
[4] = tested on: HCT-15; assay: Cytotoxicity against human HCT15 cells at 10^-5 M after 72 hrs by MTS assay; assay type: functional; conditions: HCT-15, 72 h, read-out: GI; in short: as §2
[5] = Cytotoxicity against human MDA231 cells at 10^-5 M after 72 hrs by MTS assay; assay type: functional; conditions: MDA-MB-231, 72 h, read-out: GI; in short: as §1
[6] = tested on: MIA PaCa-2; assay: Cytotoxicity against human MIAPaCa2 cells at 10^-5 M after 72 hrs by MTS assay; assay type: functional; conditions: MIA PaCa-2, 72 h, read-out: GI
[7] = tested on: MIA PaCa-2; assay: Cytotoxicity against human MIAPaCa2 cells at 10^-6 M after 72 hrs by MTS assay; assay type: functional; conditions: MIA PaCa-2, 72 h, read-out: GI
[8] = tested on: SK-OV-3; assay: Cytotoxicity against human SKOV3 cells at 10^-6 M after 72 hrs by MTS assay; assay type: functional; conditions: SK-OV-3, 72 h, read-out: GI; in short: as §1
[9] = tested on: HL-60; assay: Cytotoxicity against human HL60 cells at 10^-6 M after 72 hrs by MTS assay; assay type: functional; conditions: HL-60, 72 h, read-out: GI; in short: as §2
[10] = tested on: HT-29; assay: Cytotoxicity against human HT-29 cells at 10^-6 M after 72 hrs by MTS assay; assay type: functional; conditions: HT-29, 72 h, read-out: GI; in short: as §2
[11] = tested on: MCF7; assay: Cytotoxicity against human MCF7 cells at 10^-6 M after 72 hrs by MTS assay; assay type: functional; conditions: MCF7, 72 h, read-out: GI
[12] = tested on: HCT-116; assay: Cytotoxicity against human HCT116 cells at 10^-5 M after 72 hrs by MTS assay; assay type: functional; conditions: HCT-116, 72 h, read-out: GI; in short: as §2
[13] = tested on: SF-268; assay: Cytotoxicity against human SF268 cells at 10^-5 M after 72 hrs by MTS assay; assay type: functional; conditions: SF-268, 72 h, read-out: GI; in short: as §1
[14] = tested on: HCT-116; assay: Cytotoxicity against human HCT116 cells at 10^-6 M after 72 hrs by MTS assay; assay type: functional; conditions: HCT-116, 72 h, read-out: GI; in short: as §2
[15] = Cytotoxicity against human HL60R cells at 10^-5 M after 72 hrs by MTS assay; assay type: functional, HL-60; conditions: read-out: GI; in short: as §2
[16] = tested on: SK-MEL-28; assay: Cytotoxicity against human SK-MEL-28 cells assessed as cellular growth at 10 uM after 48 hrs by SRB assay; assay type: functional
[17] = Cytotoxicity against human MDA231 cells at 10^-6 M after 72 hrs by MTS assay; assay type: functional; conditions: MDA-MB-231, 72 h, read-out: GI; in short: as §1
[18] = tested on: MCF7; assay: Cytotoxicity against human MCF7 cells at 10^-5 M after 72 hrs by MTS assay; assay type: functional; conditions: MCF7, 72 h, read-out: GI
[19] = tested on: A549; assay: Cytotoxicity against human A549 cells at 10^-5 M after 72 hrs by MTS assay; assay type: functional; conditions: A549, 72 h, read-out: GI; in short: as §2
[20] = Cytotoxicity against human Hs 578T cells assessed as cellular growth at 10 uM after 48 hrs by SRB assay; assay type: functional
[21] = tested on: HCT-15; assay: Cytotoxicity against human HCT15 cells at 10^-6 M after 72 hrs by MTS assay; assay type: functional; conditions: HCT-15, 72 h, read-out: GI; in short: as §2
[22] = tested on: A549; assay: Cytotoxicity against human A549 cells at 10^-6 M after 72 hrs by MTS assay; assay type: functional; conditions: A549, 72 h, read-out: GI; in short: as §2
[23] = tested on: A498; assay: Cytotoxicity against human A498 cells assessed as cellular growth at 10 uM after 48 hrs by SRB assay; assay type: functional
In short: (§3)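 NCI60 single-dose screen of cells in RPMI 1640 with 5% FBS and 2 mM L-glutamine, preincubated 24 h at 37 °C, 5% CO₂. Cells were then exposed 48 h to compound added from DMSO stock. TCA-fixed, stained with 0.4% SRB in 1% acetic acid, dye solubilised in 10 mM Tris base and read at 515 nm. Growth is given as percent of untreated control.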

[24] = tested on: HT-29; assay: Cytotoxicity against human HT-29 cells at 10^-5 M after 72 hrs by MTS assay; assay type: functional; conditions: HT-29, 72 h, read-out: GI; in short: as §2
[25] = tested on: K562; assay: Cytotoxicity against human K562 cells at 10^-6 M after 72 hrs by MTS assay; assay type: functional; conditions: K562, 72 h, read-out: GI; in short: as §2
[26] = Cytotoxicity against human HL60R cells at 10^-6 M after 72 hrs by MTS assay; assay type: functional; conditions: read-out: GI; in short: as §2
[27] = tested on: PC-3; assay: Cytotoxicity against human PC3 cells at 10^-6 M after 72 hrs by MTS assay; assay type: functional; conditions: PC-3, 72 h, read-out: GI; in short: as §1
[28] = tested on: RXF 393; assay: Cytotoxicity against human RXF393 cells assessed as cellular growth at 10 uM after 48 hrs by SRB assay; assay type: functional
[29] = tested on: OVCAR-8; assay: Cytotoxicity against human OVCAR8 cells at 10^-5 M after 72 hrs by MTS assay; assay type: functional; conditions: OVCAR-8, 72 h, read-out: GI; in short: as §1
[30] = tested on: SW-620; assay: Cytotoxicity against human SW620 cells assessed as cellular growth at 10 uM after 48 hrs by SRB assay; assay type: functional
[31] = tested on: SK-OV-3; assay: Cytotoxicity against human SKOV3 cells at 10^-5 M after 72 hrs by MTS assay; assay type: functional; conditions: SK-OV-3, 72 h, read-out: GI; in short: as §1
[32] = tested on: PC-3; assay: Cytotoxicity against human PC3 cells at 10^-5 M after 72 hrs by MTS assay; assay type: functional; conditions: PC-3, 72 h, read-out: GI; in short: as §1
[33] = tested on: HCC 2998; assay: Cytotoxicity against human HCC2998 cells assessed as cellular growth at 10 uM after 48 hrs by SRB assay; assay type: functional; in short: as §3
[34] = tested on: K562; assay: Cytotoxicity against human K562 cells at 10^-5 M after 72 hrs by MTS assay; assay type: functional; conditions: K562, 72 h, read-out: GI; in short: as §2

## COc1ccc(/C(=C2/O[C@@H]([C@H]3COC(C)(C)O3)[C@H]3OC(C)(C)O[C@@H]23)c2cc(OC)c(OC)c(OC)c2)cc1O
[1]
  inhibition of growth at 1 µM: 0%
[2]
  inhibition of growth at 10 µM: 69%
[3]
  inhibition of growth at 1 µM: 7%
[4]
  inhibition of growth at 10 µM: 66%
[5]
  inhibition of growth at 10 µM: 79%
[6]
  inhibition of growth at 10 µM: 30%
[7]
  inhibition of growth at 1 µM: 0%
[8]
  inhibition of growth at 1 µM: 0%
[9]
  inhibition of growth at 1 µM: 2%
[10]
  inhibition of growth at 1 µM: 2%
[11]
  inhibition of growth at 1 µM: 0%
[12]
  inhibition of growth at 10 µM: 39%
[13]
  inhibition of growth at 10 µM: 68%
[14]
  inhibition of growth at 1 µM: 0%
[15]
  inhibition of growth at 10 µM: 63%
[16]
  Activity: 59.6%
[17]
  inhibition of growth at 1 µM: 0%
[18]
  inhibition of growth at 10 µM: 20%
[19]
  inhibition of growth at 10 µM: 35%
[20]
  Activity: 22.15%
[21]
  inhibition of growth at 1 µM: 3%
[22]
  inhibition of growth at 1 µM: 1%
[23]
  Activity: 63.35%
[24]
  inhibition of growth at 10 µM: 3%
[25]
  inhibition of growth at 1 µM: 2%
[26]
  inhibition of growth at 1 µM: 8%
[27]
  inhibition of growth at 1 µM: 0%
[28]
  Activity: 81.92%
[29]
  inhibition of growth at 10 µM: 17%
[30]
  Activity: 15.44%
[31]
  inhibition of growth at 10 µM: 48%
[32]
  inhibition of growth at 10 µM: 71%
[33]
  Activity: 102.13%
[34]
  inhibition of growth at 10 µM: 82%
